Test results published in ChEMBL document CHEMBL2321792, “Synthesis and antimalarial activity of 3,3-spiroanellated 5,6-disubstituted 1,2,4-trioxanes” (ACS Med Chem Lett, 2013).
Calls of active or inactive are those of the source. The rule behind the calls is not given here.

Each molecule was assayed on Plasmodium yoelii nigeriensis (assay: Antimalarial activity against chloroquine, mefloquine and halofantrine-resistant Plasmodium yoelii nigeriensis infected in Swiss mouse assessed as suppression of parasitemia at 96 mg/kg, po administered for 4 days measured on day 4). Settings: 96 h.
Format: functional
Method in brief: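 Swiss mice infected with multidrug-resistant P. yoelii nigeriensis were treated by the Peters procedure: 5 per group, dosed daily for 4 days, oral or i.m. Parasitaemia was read on day 4 against an untreated control group. Suppression = [(c − t)/c] × 100, where c is control and t is treated parasitaemia. 100% means parasites were below the detection limit.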
In the case of `C=C(c1ccc(F)cc1)[C@H]1OOC2(CCCC2)O[C@@H]1c1ccc(F)cc1` (relative stereo), the inhibition in vivo at 96 mg/kg was 22.5%.
`C=C(c1ccc(F)cc1)[C@H]1OOC2(O[C@@H]1c1ccc(F)cc1)C1CC3CC(C1)CC2C3` (relative stereo) gave an inhibition in vivo at 96 mg/kg of 16.7%.
`C=C(c1ccc(OC)cc1)[C@H]1OOC2(O[C@@H]1c1ccc(OC)cc1)C1CC3CC(C1)CC2C3` (relative stereo) gave an inhibition in vivo at 96 mg/kg of 24.6%.
For `C=C(c1ccc(F)cc1)[C@H]1OOC2(CCCCC2)O[C@@H]1c1ccc(F)cc1` (relative stereo), the inhibition in vivo at 96 mg/kg was 42.5%.
`C=C(c1ccc(Cl)cc1)[C@H]1OOC2(O[C@@H]1c1ccc(Cl)cc1)C1CC3CC(C1)CC2C3` (relative stereo) gave an inhibition in vivo at 96 mg/kg of 77.2%.
`C=C(c1ccc(Cl)cc1)[C@H]1OOC2(CCCC2)O[C@@H]1c1ccc(Cl)cc1` (relative stereo) gave an inhibition in vivo at 96 mg/kg of 63.6%.
With `C=C(c1ccc(Br)cc1)[C@H]1OOC2(O[C@@H]1c1ccc(Br)cc1)C1CC3CC(C1)CC2C3` (relative stereo) the inhibition in vivo at 96 mg/kg was 18.1%.
With `C=C(c1ccc(Br)cc1)[C@H]1OOC2(CCCCC2)O[C@@H]1c1ccc(Br)cc1` (relative stereo) the inhibition in vivo at 96 mg/kg was 100%.
Work on `C=C(c1ccc(C)cc1)[C@H]1OOC2(CCCC2)O[C@@H]1c1ccc(C)cc1` (relative stereo) yielded an inhibition in vivo at 96 mg/kg of 100%.

What follows are molecules tested on Plasmodium yoelii nigeriensis (assay: Antimalarial activity against chloroquine, mefloquine and halofantrine-resistant Plasmodium yoelii nigeriensis infected in Swiss mouse assessed as protection against parasite-induced mortality at 96 mg/kg, po administered for 4 days measured on day 28). Settings: not given.
Format: functional, organism-based
Parameters: dose 96 mg/kg, route po po po po po po po po po po po
Method in brief: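 Peters 4-day test in Swiss mice infected with multidrug-resistant P. yoelii nigeriensis. Groups of 5 mice were dosed once daily for 4 days at the stated mg/kg, oral or i.m. Mice were followed to day 28. Protection is the percentage of treated mice surviving to day 28, read from the alive/total count per group.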
In the case of `C=C(c1ccc(F)cc1)[C@H]1OOC2(CCCC2)O[C@@H]1c1ccc(F)cc1` (relative stereo), the Activity was “inactive”.
For `C=C(c1ccc(F)cc1)[C@H]1OOC2(O[C@@H]1c1ccc(F)cc1)C1CC3CC(C1)CC2C3` (relative stereo), the Activity was “inactive”.
`C=C(c1ccc(OC)cc1)[C@H]1OOC2(O[C@@H]1c1ccc(OC)cc1)C1CC3CC(C1)CC2C3` (relative stereo) was tested, and the Activity was “inactive”.
`C=C(c1ccc(F)cc1)[C@H]1OOC2(CCCCC2)O[C@@H]1c1ccc(F)cc1` (relative stereo) was tested, and the Activity was “inactive”.
With `C=C(c1ccc(Cl)cc1)[C@H]1OOC2(CCCC2)O[C@@H]1c1ccc(Cl)cc1` (relative stereo) the Activity was “inactive”.
For `C=C(c1ccc(Br)cc1)[C@H]1OOC2(O[C@@H]1c1ccc(Br)cc1)C1CC3CC(C1)CC2C3` (relative stereo), the Activity was “inactive”.
With `C=C(c1ccc(C)cc1)[C@H]1OOC2(CCCC2)O[C@@H]1c1ccc(C)cc1` (relative stereo) the Activity was “inactive”.
